Test results as given in ChEMBL document CHEMBL1156597, “Structure-activity relationship of kahalalide F synthetic analogues” (J Med Chem, 2008).

Key:
K562 = test: Cytotoxicity against human K562 cells after 48 hrs by SRB assay; format: functional; conditions: K562, 48 h; for CC50: read-out: LC50 (the source's name)
Method in brief: (§1)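 Cells grown in RPMI 1640 with 10% FBS and penicillin/streptomycin at 37 °C and 5% CO₂, trypsinized, then seeded at 5 × 10³/well. After 18 h drug-free attachment, samples in DMSO/EtOH/PBS (0.5:0.5:99) were added for 48 h continuous exposure. Cells were fixed with cold TCA (1 h, 4 °C) and stained with SRB (10 min). Tris-solubilized stain read at 490 nm. Triplicate wells, mean ± SD; GI₅₀ derived.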

LNCaP = test: Cytotoxicity against human LNcaP cells after 48 hrs by SRB assay; format: functional; conditions: for CC50: read-out: LC50 (the source's name); method in brief: as §1
LoVo [1] = test: Cytotoxicity against human doxorubicin resistant LoVo cells after 48 hrs by SRB assay; format: functional; conditions: for CC50: read-out: LC50 (the source's name); method in brief: as §1
[2] = Cytotoxicity against human IGROV cells after 48 hrs by SRB assay; format: functional; conditions: for CC50: read-out: LC50 (the source's name); method in brief: as §1
HT-29 = test: Cytotoxicity against human HT29 cells after 48 hrs by SRB assay; format: functional, cell-based; conditions: Homo sapiens, HT-29, 48 h; for CC50: read-out: LC50 (the source's name); method in brief: as §1
A549 = test: Cytotoxicity against human A549 cells after 48 hrs by SRB assay; format: functional, cell-based; conditions: Homo sapiens, A549, 48 h; method in brief: as §1
[3] = Cytotoxicity against human HeLa-APL cells after 48 hrs by SRB assay; format: functional; method in brief: as §1
PANC-1 = test: Cytotoxicity against human PANC1 cells after 48 hrs by SRB assay; format: functional; conditions: PANC-1, 48 h; for CC50: read-out: LC50 (the source's name); method in brief: as §1
[4] = Cytotoxicity against human IGROV-ET cells after 48 hrs by SRB assay; format: functional; conditions: for CC50: read-out: LC50 (the source's name); method in brief: as §1
SK-BR-3 = test: Cytotoxicity against human SKBR3 cells after 48 hrs by SRB assay; format: functional; conditions: SK-BR-3, 48 h; for CC50: read-out: LC50 (the source's name); method in brief: as §1
LoVo [5] = test: Cytotoxicity against human LoVo cells after 48 hrs by SRB assay; format: functional; conditions: for CC50: read-out: LC50 (the source's name)
HeLa = test: Cytotoxicity against human HeLa cells after 48 hrs by SRB assay; format: functional; conditions: for CC50: read-out: LC50 (the source's name); method in brief: as §1
DU-145 = test: Cytotoxicity against human DU145 cells after 48 hrs by SRB assay; format: functional, cell-based; conditions: Homo sapiens, DU-145, 48 h; for CC50: read-out: LC50 (the source's name); method in brief: as §1
SK-MEL-28 = test: Cytotoxicity against human SK-MEL-28 cells after 48 hrs by SRB assay; format: functional, cell-based; conditions: Homo sapiens, SK-MEL-28, 48 h; for CC50: read-out: LC50 (the source's name); method in brief: as §1

## C/C=C1\NC(=O)[C@H](Cc2ccccc2)NC(=O)[C@@H](C(C)C)NC(=O)[C@@H]([C@H](C)CC)NC(=O)[C@H](NC(=O)[C@H](NC(=O)[C@H](CCCN)NC(=O)[C@H]2CCCN2C(=O)[C@H](NC(=O)[C@@H](NC(=O)[C@H](C)NC(=O)[C@H](NC(=O)CCCC(C)C)C(C)C)C(C)C)C(C)C)[C@H](C)CC)[C@H](C)OC(=O)[C@H](C(C)C)NC1=O
K562
  GI50: 822 nM
  TGI: 1610 nM
  CC50: 1970 nM
LNCaP
  GI50: 1380 nM
  TGI: 1160 nM
  CC50: 967 nM
LoVo [1]
  GI50: 1080 nM
  TGI: 1190 nM
  CC50: 306 nM
[2]
  CC50: 503 nM
HT-29
  CC50: 437 nM
A549
  GI50: 585 nM
  LC50: 4930 nM
A549; read-out: GI50
  GI50: 641 nM
[3]
  GI50: 1280 nM
  LC50 (concentration giving 50% net cell kill): 873 nM
  TGI: 1060 nM
PANC-1
  GI50: 1160 nM
  TGI: 1420 nM
  CC50: 1810 nM
[4]
  GI50: 808 nM
  CC50: 561 nM
[4]; read-out: GI50
  GI50: 1230 nM
SK-BR-3
  CC50: 371 nM
LoVo [5]
  GI50: 2050 nM
  TGI: 2070 nM
  CC50: 338 nM
HeLa
  GI50: 1270 nM
  TGI: 1120 nM
  CC50: 998 nM
DU-145
  TGI: 1250 nM
  CC50: 1100 nM
DU-145; read-out: GI50
  GI50: 1420 nM
SK-MEL-28
  TGI: 1190 nM
  CC50: 1150 nM
SK-MEL-28; read-out: GI50
  GI50: 1240 nM

## C/C=C1\NC(=O)[C@H](Cc2ccccc2)NC(=O)[C@@H](C(C)C)NC(=O)[C@@H]([C@H](C)CC)NC(=O)[C@H](NC(=O)[C@H](NC(=O)[C@H](CCCN)NC(=O)[C@H]2CCCN2C(=O)[C@H](NC(=O)[C@@H](NC(=O)[C@@H](NC(=O)[C@@H](C(C)C)N(CCCCCC)CCCCCC)[C@@H](C)O)C(C)C)C(C)C)[C@H](C)CC)[C@H](C)OC(=O)[C@H](C(C)C)NC1=O
K562
  CC50: 1900 nM
LNCaP
  GI50: 3720 nM
  TGI: 3300 nM
  CC50: 1480 nM
LoVo [1]
  CC50: 3780 nM
[2]
  CC50: 1210 nM
HT-29
  CC50: 2030 nM
A549
  LC50: 1160 nM
[3]
  GI50: 1810 nM
  LC50 (concentration giving 50% net cell kill): 1220 nM
  TGI: 1580 nM
PANC-1
  CC50: 2270 nM
[4]
  CC50: 4230 nM
SK-BR-3
  CC50: 3530 nM
LoVo [5]
  CC50: 4060 nM
HeLa
  CC50: 1050 nM
DU-145
  CC50: 2280 nM
SK-MEL-28
  CC50: 1660 nM

## C/C=C1\NC(=O)[C@H](Cc2ccccc2)NC(=O)[C@@H](C(C)C)NC(=O)[C@@H]([C@H](C)CC)NC(=O)[C@H](NC(=O)[C@H](NC(=O)[C@H](CCCN)NC(=O)[C@H]2CCCN2C(=O)[C@H](NC(=O)[C@@H](NC(=O)[C@@H](NC(=O)[C@H](NC(=O)C(F)(F)C(F)(F)C(F)(F)C(F)(F)C(F)(F)C(F)(F)F)C(C)C)[C@@H](C)O)C(C)C)C(C)C)[C@H](C)CC)[C@H](C)OC(=O)[C@H](C(C)C)NC1=O
K562
  GI50: 830 nM
  TGI: 1010 nM
  CC50: 1220 nM
LNCaP
  GI50: 758 nM
  TGI: 757 nM
  CC50: 753 nM
LoVo [1]
  GI50: 286 nM
  TGI: 289 nM
  CC50: 290 nM
[2]
  GI50: 584 nM
  CC50: 459 nM
[2]; read-out: GI50
  GI50: 854 nM
HT-29
  GI50: 513 nM
  TGI: 520 nM
  CC50: 563 nM
A549
  GI50: 745 nM
  LC50: 865 nM
A549; read-out: GI50
  GI50: 636 nM
[3]
  GI50: 596 nM
  LC50 (concentration giving 50% net cell kill): 1200 nM
  TGI: 888 nM
PANC-1
  GI50: 2320 nM
  TGI: 3460 nM
  CC50: 2000 nM
[4]
  GI50: 814 nM
  CC50: 1040 nM
[4]; read-out: GI50
  GI50: 697 nM
SK-BR-3
  TGI: 453 nM
  CC50: 578 nM
SK-BR-3; read-out: GI50
  GI50: 291 nM
LoVo [5]
  GI50: 1160 nM
  TGI: 1180 nM
  CC50: 798 nM
HeLa
  GI50: 961 nM
  TGI: 947 nM
  CC50: 931 nM
DU-145
  GI50: 614 nM
  CC50: 708 nM
DU-145; read-out: GI50
  GI50: 534 nM
SK-MEL-28
  GI50: 765 nM
  CC50: 794 nM
SK-MEL-28; read-out: GI50
  GI50: 734 nM

## C/C=C1\NC(=O)[C@H](Cc2ccccc2)NC(=O)[C@@H](C(C)C)NC(=O)[C@@H]([C@H](C)CC)NC(=O)[C@H](NC(=O)[C@H](NC(=O)[C@H](CCCN)NC(=O)[C@H]2CCCN2C(=O)[C@H](NC(=O)[C@@H](NC(=O)[C@H](NC(=O)[C@H](NC(=O)CCCC(C)C)C(C)C)[C@@H](C)O)C(C)C)C(C)C)[C@H](C)CC)[C@H](C)OC(=O)[C@H](C(C)C)NC1=O
K562
  GI50: 1930 nM
  TGI: 1930 nM
  CC50: 1930 nM
LNCaP
  CC50: 1490 nM
LoVo [1]
  CC50: 22300 nM
[2]
  CC50: 791 nM
HT-29
  CC50: 4710 nM
A549
  LC50: 1810 nM
[3]
  LC50 (concentration giving 50% net cell kill): 1800 nM
PANC-1
  CC50: 1770 nM
[4]
  CC50: 1050 nM
SK-BR-3
  CC50: 1140 nM
LoVo [5]
  TGI: 8960 nM
  CC50: 4750 nM
HeLa
  CC50: 1920 nM
DU-145
  CC50: 1460 nM
SK-MEL-28
  CC50: 1620 nM
